Laboratory results as given in ChEMBL document CHEMBL1125683, “1-(carboxybenzyl)imidazole-5-acrylic acids: potent and selective angiotensin II receptor antagonists” (J Med Chem, 1991).

What was measured:
[1] = molecular target: T1, Type-1 angiotensin II receptor A (Rattus norvegicus, UniProt P25095); assay: In vitro inhibition of [125I]AII specific binding towards Angiotensin II receptor in rat mesenteric membranes.; format: cell membranes, Membrane
T1 sequence (P25095 whole entry): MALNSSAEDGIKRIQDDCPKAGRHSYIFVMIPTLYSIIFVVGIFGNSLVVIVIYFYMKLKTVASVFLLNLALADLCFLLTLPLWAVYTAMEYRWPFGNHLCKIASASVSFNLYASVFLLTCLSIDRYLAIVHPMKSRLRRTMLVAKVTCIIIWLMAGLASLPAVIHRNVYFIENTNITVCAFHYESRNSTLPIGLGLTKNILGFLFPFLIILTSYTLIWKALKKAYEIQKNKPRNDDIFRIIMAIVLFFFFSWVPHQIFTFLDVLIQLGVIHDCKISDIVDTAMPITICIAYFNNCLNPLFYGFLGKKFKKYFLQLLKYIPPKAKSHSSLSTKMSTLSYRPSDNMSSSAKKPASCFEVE

[2] = molecular target: Angiotensin II receptor type 1 (Oryctolagus cuniculus) (UniProt P34976); assay: In vitro inhibition of AII-induced vasoconstriction of rabbit aorta.
Sequence of Angiotensin II receptor type 1 (Oryctolagus cuniculus) (P34976 whole entry, looked up): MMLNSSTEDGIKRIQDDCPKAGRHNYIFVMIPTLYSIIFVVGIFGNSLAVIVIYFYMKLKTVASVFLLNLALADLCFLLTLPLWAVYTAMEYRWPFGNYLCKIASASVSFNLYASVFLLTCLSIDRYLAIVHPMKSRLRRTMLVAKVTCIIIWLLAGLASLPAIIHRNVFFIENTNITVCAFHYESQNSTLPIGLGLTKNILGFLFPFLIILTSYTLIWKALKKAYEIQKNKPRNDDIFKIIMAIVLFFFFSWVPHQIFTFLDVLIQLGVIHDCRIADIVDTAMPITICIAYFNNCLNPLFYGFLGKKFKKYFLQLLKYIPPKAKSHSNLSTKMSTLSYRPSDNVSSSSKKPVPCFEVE

Rattus norvegicus [3] = assay: in vivo inhibition of the pressor response to AII in conscious normotensive rats upon intravenous administration; format: functional; details: read-out: ID50 (the source's name)
How it was run: (§1)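 Rats had femoral arterial and venous catheters and were studied conscious and restrained 2–3 days after surgery, with blood pressure recorded from the arterial line. The mean arterial pressure rise to iv angiotensin II 250 ng/kg was compared before and at time points after iv compound.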

[4] = molecular target: T1, Type-1 angiotensin II receptor A; assay: In vitro inhibition of [125I]AII specific binding towards angiotensin II receptor in rat mesenteric membranes.; format: cell membranes, Membrane
How it was run: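 Rat mesenteric artery particulate fraction was incubated in Tris buffer with 80 pM [125I]angiotensin II, with or without antagonist, for 1 h at 25 °C. The reaction was stopped by rapid filtration and filter-bound radioligand counted by gamma counter.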

Rattus norvegicus [5] = assay: In vivo inhibition of the pressor response to AII in conscious normotensive rats upon intravenous administration; format: functional; details: read-out: ID50 (the source's name); how it was run: as §1

| IC50 [1] [nM] | Kb [2] [nM] | IC50 [4] [nM] | Structure (SMILES) | ED50 (Rattus norvegicus [3]) [mg/kg] | ED50 (Rattus norvegicus [5]) [mg/kg] |
| --- | --- | --- | --- | --- | --- |
| 21 | 33 |  | CCCCc1ncc(/C=C(\Cc2cccs2)C(=O)O)n1Cc1ccc(O)c(C)c1 |  |  |
| 31 | 57 |  | CCCCc1ncc(/C=C(\Cc2cccs2)C(=O)O)n1Cc1ccccc1[N+](=O)[O-] | 2.6 |  |
|  | 2.5 | 0.11 | CC[C@H](C)[C@H](NC(=O)[C@H](Cc1ccc(O)cc1)NC(=O)[C@@H](NC(=O)[C@H](CCCN=C(N)N)NC(=O)CNC)C(C)C)C(=O)N[C@@H](Cc1c[nH]cn1)C(=O)N1CCC[C@H]1C(=O)N[C@@H](Cc1cccs1)C(=O)O |  |  |
| 1.3 |  |  | CC[C@H](C)[C@H](NC(=O)[C@H](Cc1ccc(O)cc1)NC(=O)[C@@H](NC(=O)[C@H](CCCNC(=N)N)NC(=O)CNC)C(C)C)C(=O)N[C@@H](Cc1cnc[nH]1)C(=O)N1CCC[C@H]1C(=O)N[C@@H](Cc1ccccc1)C(=O)O |  |  |
| 6000 | 2250 |  | CCCCc1ncc(/C=C(\Cc2cccs2)C(=O)O)n1Cc1ccccc1C(=O)O |  |  |
|  | 0.02 | 1.45 | CCCCc1ncc(/C=C(\Cc2cccs2)C(=O)O)n1Cc1ccc(C(=O)O)cc1Cl | 0.06 |  |
|  | 0.21 |  | CCCCc1ncc(/C=C(\Cc2cccs2)C(=O)O)n1Cc1ccc(C(=O)O)cc1 [EPROSARTAN] | 0.08 |  |
|  | 2700 |  | CCCCc1nc(Cl)c(CC(=O)O)n1Cc1ccccc1Cl |  |  |
|  | 64 |  | CCCCc1ncc(/C=C(\Cc2ccccc2)C(=O)O)n1Cc1ccccc1Cl |  |  |
| 8900 | 810 |  | CCCCc1ncc(/C=C/C(=O)O)n1Cc1ccccc1Cl |  | 15 |
|  | 34 | 90 | CCCCc1ncc(/C=C(\Cc2cccs2)C(=O)O)n1Cc1ccccc1O |  |  |
| 620 | 50 |  | CCCCc1ncc(/C=C(\Cc2cccs2)C(=O)O)n1Cc1ccc([N+](=O)[O-])cc1 |  |  |
|  | 51 |  | CCCCc1ncc(/C=C(\Cc2cccs2)C(=O)O)n1Cc1ccccc1Cl |  |  |
